The source made the active and inactive calls. The calls are words filed in the database; no cut-off is given here.
Columns and labels:
Jurkat [1] = experiment: Induction of cell death in human Jurkat cells at 5 uM measured after 48 hrs in presence of Z-VAD-FMK by flow cytometry analysis; assay type: functional, cell-based
A549 = experiment: cells; conditions: Homo sapiens
Jurkat [2] = experiment: Upregulation of Ac-HH3 level in human Jurkat cells measured after 24 hrs by Western blot analysis; assay type: functional, cell-based; conditions: dose <= 10000.0 nM
Summary of the method: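 Jurkat cells were incubated 24 h with the indicated concentrations. Ac-HH3 was detected by Western blot against a GAPDH loading control, quantified by densitometry and normalized to DMSO-treated cells. Data are mean ± SEM of two independent experiments; one-way ANOVA vs DMSO.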

THP-1 [3] = experiment: cells; conditions: Homo sapiens
Jurkat [4] = experiment: Upregulation of Ac-HH3 level in human Jurkat cells at 1 uM measured after 6 hrs by Western blot analysis; assay type: functional, cell-based
Summary of the method: (§1)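 Jurkat cells exposed to the indicated compound concentrations for 6 h. Ac-SMC3 and Ac-HH3 were detected by Western blot with GAPDH as loading control. Bands were quantified by densitometry and normalized to the DMSO-treated group. Data are mean ± SEM of two independent experiments, compared with DMSO by one-way ANOVA.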

HCT-116 [5] = experiment: Induction of ferroptosis in human HCT-116 cells assessed as increase in lipid peroxidation at low concentration incubated for 24 hrs by BODIPY 581/591 C11 staining based flow cytometry analysis; assay type: functional, cell-based; conditions: dose 0.37-10 µM
Jurkat [6] = experiment: Upregulation of Ac-tubulin level in human Jurkat cells at upto 1 uM measured after 6 hrs by Western blot analysis; assay type: functional, cell-based
Summary of the method: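 Jurkat cells were treated for 6 h at the indicated concentrations. Acetylated tubulin was probed by Western blot, with GAPDH as loading control.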

Jurkat [7] = experiment: Induction of apoptosis in human Jurkat cells assessed as increase in caspase 3/7 activity at 5 uM incubated for 48 hrs; assay type: functional, cell-based
Jurkat [8] = experiment: Induction of cell death in human Jurkat cells at 5 uM measured after 48 hrs in presence of necrostatin-1 by flow cytometry analysis; assay type: functional, cell-based
Jurkat [9] = experiment: cells; conditions: Homo sapiens
Jurkat [10] = experiment: cells; conditions: Homo sapiens; remark: listed apart in the source
Jurkat [11] = experiment: Induction of cell death in human Jurkat cells at 5 uM measured after 48 hrs in presence of ferrostatin-1 by flow cytometry analysis; assay type: functional, cell-based
Jurkat [12] = experiment: Induction of ferroptosis in human Jurkat cells assessed as increase in lipid peroxidation incubated for 48 hrs by BODIPY 581/591 C11 staining based flow cytometry analysis; assay type: functional, cell-based
Jurkat [13] = experiment: Upregulation of AcHH4 level on human Jurkat cells at 0.04 to 10 uM measured after 48 hrs by Western blot analysis; assay type: functional, cell-based; conditions: dose 0.04-10 µM
Jurkat [14] = experiment: Effect on GSPT1 level in human Jurkat cells at upto 10 uM by Western blot analysis; assay type: functional, cell-based
Summary of the method: (§2)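 Jurkat cells were treated with graded concentrations for 6 h, alongside 10 μM pomalidomide. IKZF1, IKZF3 and GSPT1 were detected by Western blot, with GAPDH as the loading control.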

HCT-116 [15] = experiment: Upregulation of Ac-HH3 level in human HCT-116 cells incubated for 6 hrs by Western blot analysis; assay type: functional, cell-based; conditions: dose 0.004-3.3 µM
Summary of the method: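 HCT116 cells were incubated with graded concentrations for 6 h. Ac-HH3 was detected by Western blot with GAPDH as the loading control, then quantified by densitometry and normalized to DMSO-treated cells. Data are mean ± SEM of two independent experiments, compared against DMSO by one-way ANOVA.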

Jurkat [16] = experiment: Effect on IKZF3 level in human Jurkat cells at upto 10 uM by Western blot analysis; assay type: functional, cell-based; summary of the method: as §2
Jurkat [17] = experiment: Upregulation of Ac-SMC3 level in human Jurkat cells at 1 uM measured after 6 hrs by Western blot analysis; assay type: functional, cell-based; summary of the method: as §1
Jurkat [18] = experiment: cells; conditions: Homo sapiens; remark: listed apart in the source
HCT-116 [19] = experiment: Upregulation of Ac-SMC3 level in human HCT-116 cells incubated for 6 hrs by Western blot analysis; assay type: functional, cell-based; conditions: dose 0.004-3.3 µM
Summary of the method: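 HCT116 cells were treated 6 h with the indicated concentrations. Ac-SMC3 was measured by Western blot with GAPDH as loading control, quantified by densitometry and normalized to the DMSO group. Data are mean ± SEM from two independent experiments; one-way ANOVA vs DMSO.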

HCT-116 [20] = experiment: cells; conditions: Homo sapiens
HCT-116 [21] = experiment: Induction of apoptosis in human HCT-116 cells assessed as increase in caspase 3/7 activity incubated for 48 hrs; assay type: functional, cell-based; conditions: dose 12.5-5 µM
THP-1 [22] = experiment: Induction of ferroptosis in human THP-1 cells assessed as increase in lipid peroxidation at 0.37 to 10 uM incubated for 24 hrs by BODIPY 581/591 C11 staining based flow cytometry analysis; assay type: functional, cell-based; conditions: dose 0.37-10 µM
Jurkat [23] = experiment: Upregulation of Ac-SMC3 level in human Jurkat cells measured after 6 hrs by Western blot analysis; assay type: functional, cell-based; conditions: dose 0.0001-1 µM; summary of the method: as §1
HCT-116 [24] = experiment: Induction of apoptosis in human HCT-116 cells assessed as increase in caspase 3/7 activity at 5 uM incubated for 48 hrs; assay type: functional, cell-based
Jurkat [25] = experiment: cells; conditions: Homo sapiens; remark: listed apart in the source
Jurkat [26] = experiment: Induction of cell death in human Jurkat cells at 5 uM measured after 48 hrs in presence of chloroquine by flow cytometry analysis; assay type: functional, cell-based
HCT-116 [27] = experiment: Upregulation of Ac-HH3 level in human HCT-116 cells at 0.04 to 3.3 uM measured after 24 hrs by Western blot analysis; assay type: functional, cell-based; conditions: dose 0.04-3.3 µM
Jurkat [28] = experiment: Induction of apoptosis in human Jurkat cells at 1.1 to 10 uM measured after 24 to 48 hrs by AnnexinV/FITC and PI staining based flow cytometry analysis; assay type: functional, cell-based; conditions: dose 1.1-10 µM, time 24-48 hrs
Jurkat [29] = experiment: Induction of cell cycle arrest in human Jurkat cells assessed as accumulation of cells at G0/G1 phase measured after 48 hrs by PI staining based flow cytometry analysis; assay type: functional; conditions: dose 0.13-3.3 µM
HCT-116 [30] = experiment: Induction of apoptosis in human HCT-116 cells assessed as necrotic cells at 1.1 uM measured after 48 hrs by AnnexinV/FITC and PI staining based flow cytometry analysis (reference value: […]); assay type: functional
Jurkat [31] = experiment: Induction of apoptosis in human Jurkat cells assessed as increase in caspase 3/7 activity incubated for 48 hrs; assay type: functional, cell-based; conditions: dose upper 5.0 µM
Jurkat [32] = experiment: Induction of ferroptosis in human Jurkat cells assessed as increase in lipid peroxidation incubated for 24 hrs by BODIPY 581/591 C11 staining based flow cytometry analysis; assay type: functional, cell-based; conditions: dose 0.37-10 µM
Jurkat [33] = experiment: Upregulation of Ac-HH3 level in human Jurkat cells incubated for 6 hrs by Western blot analysis; assay type: functional, cell-based; summary of the method: as §1
Jurkat [34] = experiment: Effect on IKZF1 level in human Jurkat cells at upto 10 uM by Western blot analysis; assay type: functional, cell-based; summary of the method: as §2
HCT-116 [35] = experiment: Induction of cell cycle arrest in human HCT-116 cells assessed as accumulation of cells at G2/M phase measured after 48 hrs by PI staining based flow cytometry analysis; assay type: functional; conditions: dose 0.13-3.3 µM
HCT-116 [36] = experiment: Induction of apoptosis in human HCT-116 cells measured after 48 hrs by AnnexinV/FITC and PI staining based flow cytometry analysis; assay type: functional, cell-based; conditions: dose 1.1-10 µM
Jurkat [37] = experiment: Upregulation of Ac-SMC3 level in human Jurkat cells incubated for 6 hrs by Western blot analysis; assay type: functional, cell-based; conditions: dose <= 1.0 µM; summary of the method: as §1
Jurkat [38] = experiment: Upregulation of AcHH3 level on human Jurkat cells at 0.04 to 10 uM measured after 48 hrs by Western blot analysis; assay type: functional, cell-based; conditions: dose 0.04-10 µM
THP-1 [39] = experiment: Upregulation of Ac-HH3 level in human THP-1 cells at 0.04 to 3.3 uM measured after 24 hrs by Western blot analysis; assay type: functional, cell-based; conditions: dose 0.04-3.3 µM
Summary of the method: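 THP-1 cells were exposed to the compound at the indicated concentrations for 24 h, then immunoblotted for Ac-HH3, Ac-SMC3, Ac-tubulin and HDAC8 with GAPDH as loading control. Band intensities were quantified and normalized to the DMSO-treated group. Data are mean ± SEM of two independent experiments, analysed by one-way ANOVA against DMSO.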

Question: Which Activity (Jurkat [1]) does the source give for CCCCCCNNC(=O)c1ccc(CNC(=O)CN2CCC(c3ccc(NC4CCC(=O)NC4=O)cc3)CC2)cc1 (stereo not given) here?
Answer: Active

Question: And the IC50 (A549)?
Answer: 17.5 µM

Question: What about the Activity (Jurkat [2]) of the same molecule?
Answer: Dose-Dependent Effect

Question: What about the IC50 (THP-1 [3]) of the same molecule?
Answer: > 33.3 µM

Question: And the Activity (Jurkat [4])?
Answer: Active

Question: And the Activity (HCT-116 [5])?
Answer: Active

Question: What about the Activity (Jurkat [6]) of the same molecule?
Answer: inactive

Question: What about the Activity (Jurkat [7]) of the same molecule?
Answer: Active

Question: What about the Activity (Jurkat [8]) of the same molecule?
Answer: Active

Question: And the IC50 (Jurkat [9])?
Answer: 2.8 µM

Question: What about the IC50 (Jurkat [10]) of the same molecule?
Answer: 2.5 µM

Question: What about the Activity (Jurkat [11]) of the same molecule?
Answer: Active

Question: What about the Activity (Jurkat [12]) of the same molecule?
Answer: inactive

Question: And the Activity (Jurkat [13])?
Answer: Active

Question: And the Activity (Jurkat [14])?
Answer: inactive

Question: And the Activity (HCT-116 [15])?
Answer: Dose-Dependent Effect

Question: And the Activity (Jurkat [16])?
Answer: inactive

Question: And the Activity (Jurkat [17])?
Answer: Active

Question: What about the IC50 (Jurkat [18]) of the same molecule?
Answer: 1.5 µM

Question: And the Activity (HCT-116 [19])?
Answer: Dose-Dependent Effect

Question: What about the IC50 (HCT-116 [20]) of the same molecule?
Answer: 3.8 µM

Question: What about the Activity (HCT-116 [21]) of the same molecule?
Answer: Dose-Dependent Effect

Question: And the Activity (THP-1 [22])?
Answer: inactive

Question: What about the Activity (Jurkat [23]) of the same molecule?
Answer: Dose-Dependent Effect

Question: And the Activity (HCT-116 [24])?
Answer: Active

Question: What about the IC50 (Jurkat [25]) of the same molecule?
Answer: 2 µM

Question: And the Activity (Jurkat [26])?
Answer: Active

Question: What about the Activity (HCT-116 [27]) of the same molecule?
Answer: Active

Question: What about the Activity (Jurkat [28]) of the same molecule?
Answer: inactive

Question: What about the Activity (Jurkat [29]) of the same molecule?
Answer: Dose-Dependent Effect

Question: And the Activity (HCT-116 [30])?
Answer: 4.28%

Question: And the Activity (Jurkat [31])?
Answer: Dose-Dependent Effect

Question: And the Activity (Jurkat [32])?
Answer: Dose-Dependent Effect

Question: And the Activity (Jurkat [33])?
Answer: Dose-Dependent Effect

Question: What about the Activity (Jurkat [34]) of the same molecule?
Answer: inactive

Question: And the Activity (HCT-116 [35])?
Answer: Dose-Dependent Effect

Question: And the Activity (HCT-116 [36])?
Answer: Dose-Dependent Effect

Question: What about the Activity (Jurkat [37]) of the same molecule?
Answer: Dose-Dependent Effect

Question: What about the Activity (Jurkat [38]) of the same molecule?
Answer: Active

Question: What about the Activity (THP-1 [39]) of the same molecule?
Answer: Active
